Hits are enriched below; roughly 0.72% of the tested compounds scored in any of these assays.
hIAP inh: human IAP inhibitors, primary screen, biochemical, luminescence, uHTS; Intestinal-type alkaline phosphatase (Homo sapiens), P09923; purified IAP, CDP-Star luminescence, 30 min; inhibition, % at 10 µM; 330,000 tested, 0.12% active; AID 2544, 2010;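 active = inhibition reaching a set limit with compound at 10 µM in the primary screen, cut at about 35% in these data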;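 also: plate controls were DMSO wells with enzyme for no effect and no-enzyme buffer wells for full effect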
Target sequence (P09923 whole entry, looked up): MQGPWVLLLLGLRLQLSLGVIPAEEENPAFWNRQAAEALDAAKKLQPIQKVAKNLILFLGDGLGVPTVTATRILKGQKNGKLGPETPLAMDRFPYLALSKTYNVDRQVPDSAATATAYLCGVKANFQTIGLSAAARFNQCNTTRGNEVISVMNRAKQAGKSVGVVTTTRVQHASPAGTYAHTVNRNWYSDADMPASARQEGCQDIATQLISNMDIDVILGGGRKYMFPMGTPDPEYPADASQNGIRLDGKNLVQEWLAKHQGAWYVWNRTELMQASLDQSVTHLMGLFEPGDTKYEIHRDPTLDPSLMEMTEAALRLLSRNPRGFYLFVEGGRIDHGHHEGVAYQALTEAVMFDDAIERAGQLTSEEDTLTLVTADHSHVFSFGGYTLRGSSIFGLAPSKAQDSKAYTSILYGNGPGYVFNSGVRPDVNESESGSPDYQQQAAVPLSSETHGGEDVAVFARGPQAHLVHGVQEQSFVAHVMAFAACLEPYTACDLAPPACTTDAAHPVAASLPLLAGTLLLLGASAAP
hIAP act: human IAP activators, primary screen, biochemical, luminescence, uHTS; Intestinal-type alkaline phosphatase (Homo sapiens), P09923; purified human IAP, CDP-Star luminescence, 30 min; active compounds read high; 1 = vehicle-only enzyme, 0 = enzyme-free background; activation factor at 10 µM; 330,000 tested, 0.16% active; AID 2524, 2010;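 active = activation factor of the enzyme at least 2-fold when tested at 20 µM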
bIAP inhibitor: bovine intestinal alkaline phosphatase inhibitors, primary screen, selectivity assay for TNAP inhibitor project, biochemical, bovine IAP, CDP-star luminescence; alkaline phosphatase, intestinal [Bos taurus]; purified bovine IAP, 30 min; inhibition, % at 20 µM; 190,000 tested, under 10 active; AID 1019, 2008;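 active = over 50% inhibition of intestinal alkaline phosphatase at 20 µM in the single-dose screen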
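System: purified bovine intestinal alkaline phosphatase (IAP) enzyme; Input: IAP diluted 1/65,000,000 in the well; Measured by: CDP-star luminescence signal; Compound dosing: 20 µM single dose; Incubation: 30 min reaction at room temperature.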
bIAP act: bovine intestinal alkaline phosphatase activators, primary screen, biochemical, bovine IAP, CDP-star luminescence; alkaline phosphatase, intestinal [Bos taurus]; purified bovine IAP, 30 min; active compounds read high; fold of DMSO-control signal, blank-subtracted; activation factor at 20 µM; 200,000 tested, 0.17% active; AID 1016, 2008;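 active = activation factor of 2 or more at 20 µM, a signal rise over negative controls twice the positive control's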
mIAP inh: inhibitors of mouse IAP, primary screen, biochemical, luminescence, uHTS. purified mouse IAP, CDP-Star luminescence, 30 min. inhibition, % at 10 µM. 330,000 tested, 0.2% active;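 active = inhibition of at least 40% at 10 µM in the primary screen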;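 also: plate controls were DMSO with enzyme for no effect and no enzyme wells for full effect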
mIAP activ: activators of mouse IAP, primary screen, biochemical, luminescence, uHTS; muIAP, CDP-Star luminescence, 30 min; active compounds read high; 1 = vehicle-only enzyme signal, 0 = enzyme-free wells; intestinal alkaline phosphatase [Mus musculus]; activation factor at 10 µM; 330,000 tested, 0.24% active;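 active = activation factor of at least 2 at 20 µM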
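System: mouse IAP enzyme. Reagent: CDP-Star chemiluminescent phosphatase substrate. Benchmarks: DMSO wells, no-enzyme wells. Times: 30 min enzyme-substrate-compound incubation at room temperature. Detection: luminescence from enzymatic CDP-Star hydrolysis. Doses: test compounds delivered from DMSO solution.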
* marks the source's active call; other numbers are inactive results; i = inactive; · = not tested or not shown.

SMILES	hIAP inh	hIAP act	bIAP inhibitor	bIAP act	mIAP inh	mIAP activ
Oc1ccc(Br)cc1/C=N/NC(=S)NCCc1ccccc1	-5.8	1.06	·	·	6.8	0.932
Cc1cc(-c2csc(NC(=O)c3ccc(C#N)cc3)n2)c(C)n1Cc1ccco1	1.0	0.99	9.9	0.9	41.0*	0.59
Cc1ccc(NC(=O)C2CCN(S(=O)(=O)c3ccc4c(c3)NC(=O)C(C)S4)CC2)cc1Cl (stereo unspecified)	-52.9	1.53	·	·	-137.2	2.37*
COC(=O)c1ccc(OC(=O)/C=C/c2ccco2)cc1	-12.2	1.12	·	·	2.2	0.978
CCOC(=O)c1c(-c2ccc(C)o2)csc1NC(=O)CN1CCCCC1	7.9	0.921	-6.3	1.1	14.8	0.852
Cc1cc(C)c(NC(=O)c2ccc(CN3CCc4ccccc4C3)cc2)c(C)c1	6.8	0.932	-106.7	2.1*	-4.1	1.04
C[n+]1ccn(CC(=O)c2ccc(Cl)cc2)c1	-4.0	1.04	-148.2	2.5*	6.9	0.931
Fc1ccccc1N1CCN(Cc2cc(-c3ccccc3)on2)CC1	28.5	0.715	·	·	9.8	0.902
CCCCOCCCNC(=S)Nc1ccc(S(=O)(=O)N2CCOCC2)cc1	-12.1	1.12	·	·	-28.8	1.29
S=C(Nc1ccc(Cl)c(Cl)c1)NC1CCN(Cc2ccccc2)CC1	-16.8	1.17	5.4	0.9	-115.2	2.15*
Cc1cccc(C2=NN(c3ccccc3)[C@H](CO)[C@H]2c2ccc(Cl)cc2)c1	·	·	·	·	-101.2	2.01*
Cc1cc(C(=O)N[C@H](c2ccccc2)[C@@]2(C)C[C@@H]2[C@@H](C)C(=O)Nc2ccc3ccccc3c2)n(C)n1	-15.3	1.15	7.2	0.9	-109.5	2.1*
CC(C)NC(=O)Nc1ccc2c(c1)C(=O)N([C@H](C)CO)C[C@H](C)[C@@H](CN(C)C(=O)Nc1ccc(C(F)(F)F)cc1)O2	-9.8	1.1	·	·	-131.6	2.32*
Cc1ccc(C)n1-c1ccc(C(=O)NN)s1	-20.7	1.21	-110.1	2.1*	-12.7	1.13
CN(C(=O)/C=C/c1ccccc1)C1CCCCC1	-3.1	1.03	·	·	1.5	0.985
O=C(Nc1cccc(Cl)c1)NC1CC2CCC(C1)N2Cc1ccco1 (stereo unspecified)	-15.3	1.15	-2.2	1	-14.8	1.15
CC(C)N1CC(O)=C(c2nc3ccccc3[nH]2)C1=N	-1.2	1.01	-122.3	2.2*	-15.1	1.15
CS(=O)c1ccccc1COC(=O)Nc1cccc(Cl)c1 (stereo unspecified)	19.5	0.805	-2.9	1	-16.4	1.16
COc1ccc(-c2csc(=Nc3ccccc3)n2CCO)cc1	-2.6	1.03	-95.3	2*	9.1	0.909
O=C(Nc1ccccc1)Nc1cccc(C(F)(F)F)c1	-15.4	1.15	0.8	1	-187.0	2.87*
C=CCn1c2ccccc2c2nnc(SCCCn3c(=O)[nH]c4ccccc43)nc21	·	·	-99.2	2*	·	·
CCOc1ccc(C2NC(=O)C(C#N)=C(S)N2c2cccc(C)c2)cc1OC (stereo unspecified)	5.2	0.948	8.6	0.9	6.7	0.933
CC(Cc1cccs1)NC(=O)Nc1ccccc1 (stereo unspecified)	0.2	0.998	25.7	0.7	-11.3	1.11
Cc1cc(-c2ccco2)n(-c2ccccc2)n1	6.6	0.934	-8.9	1.1	3.4	0.966
O=C(Nc1ccccc1)Nc1ccc(Cl)c(S(=O)(=O)N2CCOCC2)c1	-5.4	1.05	2.2	1	-182.4	2.82*
SMILES	hIAP inh	hIAP act	bIAP inhibitor	bIAP act	mIAP inh	mIAP activ
CC(=O)Nc1sc(N/N=C\c2ccccc2)nc1-c1cccs1	-6.8	1.07	-2.7	1	22.4	0.776
COc1ccc(CNC(=S)Nc2ccc(F)c(Cl)c2)cc1OC	-52.8	1.53	4.5	1	-157.3	2.57*
CCCCCCC(=O)N=Nc1c(O)[nH]c2ccc([N+](=O)[O-])cc12	-15.7	1.16	-17.0	1.2	17.0	0.83
S=C(NCC1CCCCC1)Nc1cccnc1	10.6	0.894	5.3	0.9	-1.3	1.01
CC(=O)Nc1ccc(NC(=O)Nc2ccc(C)c(C)c2)cc1	21.5	0.785	-5.1	1.1	-19.8	1.2
Fc1cccc(NC(=S)NCc2ccc(Cl)cc2)c1	-13.1	1.13	5.1	0.9	-150.1	2.5*
CCOC(=O)c1cc(-c2ccccc2)n(CC(=O)Nc2cc(OC)cc(OC)c2)c1C	-16.9	1.17	·	0.5	-116.1	2.16*
Cc1ccc(C(C)NC(=S)NC2CCCCC2)cc1C (stereo unspecified)	4.4	0.956	·	·	-62.0	1.62
Nc1c(C(=O)N/N=C/c2cccnc2)oc2nc(-c3ccccc3)cc(-c3ccco3)c12	-0.6	1.01	·	·	7.2	0.928
Cc1nc2c3ccccc3nc(NNC(=O)CCC(=O)N3CCN(c4ccc(F)cc4)CC3)n2n1	22.0	0.78	·	·	6.0	0.94
Cn1nc(CC(=O)NC2CCCCCCCCCCC2)c2ccccc2c1=O	17.9	0.821	-128.9	2.3*	-7.1	1.07
CCN(CC(=O)Nc1ccc(NC(C)=O)cc1)C(=O)c1cc(CN2C(=O)c3ccccc3C2=O)ccc1OC	10.4	0.896	·	·	-6.1	1.06
CC(COc1ccccc1Cc1ccccc1)N1CCCCC1 (stereo unspecified)	40.3*	0.597	·	·	9.3	0.907
COc1ccc(-c2cc(CCC(=O)N3CCN(c4cc(C)ccc4C)CC3)on2)cc1	·	·	·	·	-14.0	1.07
COc1ccc(Cl)cc1NC(=O)CN(C)C(=O)c1cc(C)oc1C	2.2	0.978	·	·	9.3	0.907
O=C(NC12CC3CC(CC(C3)C1)C2)c1ccc(N2CCNCC2)c([N+](=O)[O-])c1	6.2	0.938	·	·	-2.6	1.03
O=C(Nc1ccccc1F)C1CCN(S(=O)(=O)c2cccnc2)CC1	8.2	0.918	·	·	0.4	0.996
CCN(CC(=O)Nc1c(F)cccc1F)C(=O)c1n[nH]c2ccccc12	-15.5	1.16	·	·	3.1	0.969

High-throughput results deposited in PubChem by Sanford-Burnham Center for Chemical Genomics.
